Assay results as given in ChEMBL document CHEMBL4665639, “N-Benzylanilines as Fatty Acid Synthesis Inhibitors against Biofilm-related Methicillin-resistant Staphylococcus aureus” (ACS Med Chem Lett, 2019).
Converted amounts (≈) assume the structure as drawn. The source made the active and inactive calls. The calls are words filed in the database; no cut-off is given here.

How the values were obtained:
Staphylococcus aureus [1] = assay: Antibacterial activity against Staphylococcus aureus assessed as bacterial growth inhibition after 24 hrs by CLSI protocol based broth microdilution assay; assay type: functional
Staphylococcus aureus [2] = assay: Antibacterial activity against methicillin-resistant Staphylococcus aureus assessed as bacterial growth inhibition after 24 hrs by CLSI protocol based broth microdilution assay; assay type: functional
Candida tropicalis = assay: Antifungal activity against Candida tropicalis assessed as fungal growth inhibition after 24 hrs by CLSI protocol based broth microdilution assay; assay type: functional
Escherichia coli = assay: Antibacterial activity against Escherichia coli assessed as bacterial growth inhibition after 24 hrs by CLSI protocol based broth microdilution assay; assay type: functional
Pseudomonas aeruginosa = assay: Antibacterial activity against Pseudomonas aeruginosa assessed as bacterial growth inhibition after 24 hrs by CLSI protocol based broth microdilution assay; assay type: functional
Candida albicans = assay: Antifungal activity against Candida albicans assessed as fungal growth inhibition after 24 hrs by CLSI protocol based broth microdilution assay; assay type: functional
Bacillus cereus = assay: Antibacterial activity against Bacillus cereus assessed as bacterial growth inhibition after 24 hrs by CLSI protocol based broth microdilution assay; assay type: functional
Staphylococcus aureus [3] = assay: Antibiofilm activity against methicillin-resistant Staphylococcus aureus ATCC 43300 assessed as reduction in biofilm biomass at 0.5 to 4 mg/L after 24 hrs by MTT assay; assay type: functional, organism-based; conditions: dose mg/L 0.5-4, time 24.0 hrs
Method in brief: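 Biofilm growth of MRSA ATCC 43300 measured in the presence of compound in cultivation plates, with a DMSO control. Significance of control vs treated is given at p < 0.05, 0.01 and 0.001.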

Enterococcus faecium = assay: Antibacterial activity against Enterococcus faecium assessed as bacterial growth inhibition after 24 hrs by CLSI protocol based broth microdilution assay; assay type: functional
Staphylococcus aureus [4] = assay: Inhibition of Staphylococcus aureus ATCC 6538 fabI expressed in Escherichia coli BL21 (DE3) assessed as oxidation of NADPH to NADP+ using trans-2-octenoyl CoA as substrate incubated for 2 hrs in presence of NADPH by spectrophotometric analysis

| SMILES | Activity (Staphylococcus aureus [1]) | Activity (Staphylococcus aureus [2]) | MIC (Candida tropicalis) [µg/mL] | MIC (Escherichia coli) [µg/mL] | MIC (Pseudomonas aeruginosa) [µg/mL] | MIC (Candida albicans) [µg/mL] | MIC (Staphylococcus aureus [1]) [µg/mL] | MIC (Staphylococcus aureus [2]) [µg/mL] | MIC (Bacillus cereus) [µg/mL] | Activity (Staphylococcus aureus [3]) | MIC (Enterococcus faecium) [µg/mL] | inhibition (Staphylococcus aureus [4]) |
| --- | --- | --- | --- | --- | --- | --- | --- | --- | --- | --- | --- | --- |
| Oc1c(Br)cc(Br)cc1/C=N\c1cccc(C(F)(F)F)c1 | inactive | inactive | ≥ 64 | ≥ 64 | ≥ 64 | ≥ 64 | – | – | – | – | – | – |
| Oc1c(Br)cc(Cl)cc1/C=N\c1cc(C(F)(F)F)ccc1Cl | – | – | ≥ 64 | ≥ 64 | ≥ 64 | ≥ 64 | – | – | – | – | – | – |
| Oc1cccc(NCc2cc(Cl)cc(Br)c2O)c1 | – | – | ≥ 64 | ≥ 64 | ≥ 64 | ≥ 64 | – | – | – | – | – | – |
| Oc1ccc(/N=C\c2cc(Br)cc(Br)c2O)cc1 | inactive | inactive | ≥ 64 | ≥ 64 | ≥ 64 | ≥ 64 | – | – | – | – | – | – |
| Oc1c(Br)cc(Cl)cc1/C=N\CCc1ccc(Br)cc1 | – | – | ≥ 64 | ≥ 64 | ≥ 64 | ≥ 64 | – | – | – | – | – | – |
| Oc1c(Br)cc(Cl)cc1/C=N\c1cccc(C(F)(F)F)c1 | – | – | ≥ 64 | ≥ 64 | ≥ 64 | ≥ 64 | – | – | – | – | – | – |
| Oc1ccc(Cl)cc1/C=N\c1ccc(OC(F)(F)F)cc1 | – | – | ≥ 64 | ≥ 64 | ≥ 64 | ≥ 64 | – | – | – | – | – | – |
| CC1COc2c(N3CCN(C)CC3)c(F)cc3c(=O)c(C(=O)O)cn1c23 (configuration not stated) [OFLOXACIN] | – | – | ≥ 64 | ≥ 64 | ≥ 64 | ≥ 64 | – | – | – | – | – | – |
| Oc1ccc(NCc2cc(Br)cc(Br)c2O)cc1 | – | – | ≥ 64 | ≥ 64 | ≥ 64 | ≥ 64 | – | – | – | – | – | – |
| Oc1ccc(Br)cc1/C=N\c1cccc(OC(F)(F)F)c1 | – | – | ≥ 64 | ≥ 64 | ≥ 64 | ≥ 64 | – | – | – | – | – | – |
| Oc1ccc(Br)cc1/C=N\c1cc(C(F)(F)F)ccc1Cl | – | – | ≥ 64 | ≥ 64 | ≥ 64 | ≥ 64 | – | – | – | – | – | – |
| Oc1c(Br)cc(Cl)cc1CNCCc1ccc(F)cc1 | – | – | ≥ 64 | ≥ 64 | ≥ 64 | ≥ 64 | – | – | – | – | – | – |
| Oc1ccc(Br)cc1CNc1cc(C(F)(F)F)ccc1F | – | – | ≥ 64 | ≥ 64 | ≥ 64 | ≥ 64 | 16 (≈ 43.9 µM) | 16 (≈ 43.9 µM) | – | – | – | – |
| Oc1ccc(Cl)cc1CNc1cc(C(F)(F)F)ccc1F | – | – | ≥ 64 | ≥ 64 | ≥ 64 | ≥ 64 | 4 (≈ 12.5 µM) | 32 (≈ 100 µM) | – | – | – | – |
| Oc1ccc(Cl)cc1CNc1ccc(OC(F)(F)F)cc1 | – | – | ≥ 64 | ≥ 64 | ≥ 64 | ≥ 64 | – | – | – | – | – | – |
| Oc1ccc(Br)cc1CNc1cc(C(F)(F)F)ccc1Cl | – | – | ≥ 64 | ≥ 64 | ≥ 64 | ≥ 64 | 2 (≈ 5.25 µM) | 1 (≈ 2.63 µM) | ≤ 2 | Active | ≤ 2 | Active |
| Oc1c(Br)cc(Cl)cc1/C=N\CCc1ccc(F)cc1 | – | – | ≥ 64 | ≥ 64 | ≥ 64 | ≥ 64 | – | – | – | – | – | – |
| Oc1ccc(Br)cc1CNc1cccc(OC(F)(F)F)c1 | – | – | ≥ 64 | ≥ 64 | ≥ 64 | ≥ 64 | – | – | – | – | – | – |

| SMILES | Activity (Staphylococcus aureus [1]) | Activity (Staphylococcus aureus [2]) | MIC (Candida tropicalis) [µg/mL] | MIC (Escherichia coli) [µg/mL] | MIC (Pseudomonas aeruginosa) [µg/mL] | MIC (Candida albicans) [µg/mL] | MIC (Staphylococcus aureus [1]) [µg/mL] | MIC (Staphylococcus aureus [2]) [µg/mL] | MIC (Bacillus cereus) [µg/mL] | Activity (Staphylococcus aureus [3]) | MIC (Enterococcus faecium) [µg/mL] | inhibition (Staphylococcus aureus [4]) |
| --- | --- | --- | --- | --- | --- | --- | --- | --- | --- | --- | --- | --- |
| Oc1c(Br)cc(Br)cc1/C=N\c1cc(C(F)(F)F)ccc1F | inactive | inactive | ≥ 64 | ≥ 64 | ≥ 64 | ≥ 64 | – | – | – | – | – | – |
| Oc1ccc(Cl)cc1CNc1cc(C(F)(F)F)ccc1Cl | – | – | ≥ 64 | ≥ 64 | ≥ 64 | ≥ 64 | 1 (≈ 2.97 µM) | 1 (≈ 2.97 µM) | ≤ 2 | Active | ≤ 2 | Active |
| Oc1c(Br)cc(Cl)cc1CNc1cccc(C(F)(F)F)c1 | – | – | ≥ 64 | ≥ 64 | ≥ 64 | ≥ 64 | ≤ 2 | – | ≤ 2 | Active | ≤ 2 | Active |
| Oc1c(Br)cc(Br)cc1CNc1cc(C(F)(F)F)ccc1F | – | – | ≥ 64 | ≥ 64 | ≥ 64 | ≥ 64 | 4 (≈ 9.03 µM) | 4 (≈ 9.03 µM) | – | – | – | – |
| Oc1ccc(Cl)cc1/C=N\c1cc(C(F)(F)F)ccc1F | – | – | ≥ 64 | ≥ 64 | ≥ 64 | ≥ 64 | – | – | – | – | – | – |
| C[C@@H]1[C@H](O)[C@@H](C)/C=C/C=C/C=C/C=C/C=C/C=C/C=C/[C@H](O[C@@H]2O[C@H](C)[C@@H](O)[C@H](N)[C@@H]2O)C[C@@H]2O[C@](O)(C[C@@H](O)C[C@@H](O)[C@H](O)CC[C@@H](O)C[C@@H](O)CC(=O)O[C@H]1C)C[C@H](O)[C@H]2C(=O)O [AMPHOTERICIN B] | – | – | ≥ 64 | ≥ 64 | ≥ 64 | ≥ 64 | – | – | – | – | – | – |
| Oc1c(Br)cc(Cl)cc1CNCCc1ccc(Br)cc1 | – | – | ≥ 64 | ≥ 64 | ≥ 64 | ≥ 64 | – | – | – | – | – | – |
| Oc1c(Br)cc(Br)cc1CNc1cccc(C(F)(F)F)c1 | – | – | ≥ 64 | ≥ 64 | ≥ 64 | ≥ 64 | ≤ 2 | – | ≤ 2 | Active | ≤ 2 | Active |
| Oc1c(Cl)cc(Cl)cc1CNc1cc(C(F)(F)F)ccc1Cl | – | – | ≥ 64 | ≥ 64 | ≥ 64 | ≥ 64 | ≤ 2 | – | ≤ 2 | Active | ≤ 2 | Active |
| Oc1c(Br)cc(Br)cc1CNc1cc(C(F)(F)F)ccc1Cl | – | – | ≥ 64 | ≥ 64 | ≥ 64 | ≥ 64 | 1 (≈ 2.18 µM) | 1 (≈ 2.18 µM) | ≤ 2 | Active | ≤ 2 | Active |
| Oc1c(Cl)cc(Cl)cc1/C=N\c1cc(C(F)(F)F)ccc1Cl | – | – | ≥ 64 | ≥ 64 | ≥ 64 | ≥ 64 | – | – | – | – | – | – |
| CN(C)[C@@H]1C(O)=C(C(N)=O)C(=O)[C@@]2(O)C(O)=C3C(=O)c4c(O)cccc4[C@@](C)(O)[C@H]3C[C@@H]12 [TETRACYCLINE] | – | – | ≥ 64 | ≥ 64 | ≥ 64 | ≥ 64 | – | – | – | – | – | – |
| Oc1cccc(/N=C\c2cc(Cl)cc(Br)c2O)c1 | – | – | ≥ 64 | ≥ 64 | ≥ 64 | ≥ 64 | – | – | – | – | – | – |
| Oc1c(Br)cc(Br)cc1/C=N\c1cc(C(F)(F)F)ccc1Cl | inactive | inactive | ≥ 64 | ≥ 64 | ≥ 64 | ≥ 64 | – | – | – | – | – | – |
| Oc1ccc(Br)cc1/C=N\c1cc(C(F)(F)F)ccc1F | – | – | ≥ 64 | ≥ 64 | ≥ 64 | ≥ 64 | – | – | – | – | – | – |
| Oc1cc(Cl)ccc1Oc1ccc(Cl)cc1Cl [TRICLOSAN] | – | – | ≥ 64 | ≥ 64 | ≥ 64 | ≥ 64 | – | – | – | – | – | – |
| Oc1ccc(Cl)cc1/C=N\c1cc(C(F)(F)F)ccc1Cl | – | – | ≥ 64 | ≥ 64 | ≥ 64 | ≥ 64 | – | – | – | – | – | – |
